Test [1] relates to CCRF-CEM/ara-C. The experiment in a line: Cytotoxicity against CCRF-CEM/ara-C human leukemic lymphoblastoid cell lines. In kind it is functional, cell-based. Summed up:
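Ara-C-resistant subline of CCRF-CEM human leukemic lymphoblasts, deficient in deoxycytidine kinase activity. Growth inhibition measured in culture.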

Test [2] has as its system CCRF-CEM. Put plainly: Cytotoxicity against CCRF-CEM human leukemic lymphoblastoid cell lines. In kind it is functional, cell-based.
Test [3] relates to L1210. The experiment in a line: Antileukemic activity against L1210 leukemia cells in female B6D2F1/J mice at 156 mg/kg dose (post inoculation life span, days). In kind it is functional, Mus musculus. Summed up: (§1)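 Female B6D2F1/J mice (about 20 g) inoculated ip on day 0 with ascites fluid containing 10^6 L1210 cells. Starting 24 h later, hydrochloride salt given ip daily for 7 consecutive days in water (neutralized with 1 N NaOH when necessary), 0.01 mL/g body weight. Five mice per dose. Life span reported as mean ± 1 SD. Increased life span calculated as (T/C - 1) × 100 against untreated controls.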

For test [4], the system named is L1210. Put plainly: Antileukemic activity against L1210 leukemia cells in female B6D2F1/J mice at 208 mg/kg dose (post inoculation life span, days). In kind it is functional, Mus musculus. In a few lines:
as §1

For test [5], the system named is L1210. The experiment in a line: Antileukemic activity against L1210 leukemia cells in female B6D2F1/J mice at 34 mg/kg dose (post inoculation life span, days). In kind it is functional, Mus musculus. Summed up: as §1
Test [6] deals with L1210. The experiment in a line: Antileukemic activity against L1210 leukemia cells in female B6D2F1/J mice at 93 mg/kg dose (post inoculation life span, days). In kind it is functional, Mus musculus. Summed up:
as §1

The test system of test [7] is L1210. Put plainly: Antileukemic activity against L1210 leukemia cells in female B6D2F1/J mice at 208 mg/kg dose(Mean increased life span, calculated as (T/C-1)X100). In kind it is functional, Mus musculus. In a few lines: as §1
The test system of test [8] is L1210. Put plainly: Antileukemic activity against L1210 leukemia cells in female B6D2F1/J mice at 34 mg/kg dose(Mean increased life span, calculated as (T/C-1)X100). In kind it is functional, Mus musculus. Summed up:
as §1

Test [9] has as its system L1210. Put plainly: Antileukemic activity against L1210 leukemia cells in female B6D2F1/J mice at 56 mg/kg dose(Mean increased life span, calculated as (T/C-1)X100). In kind it is functional, Mus musculus. In a few lines:
as §1

Test [10] deals with MOLT-4. The experiment in a line: Cytotoxicity against MOLT-4 human leukemic lymphoblastoid cell lines. In kind it is functional, cell-based.
The test system of test [11] is L1210. The experiment in a line: Antileukemic activity against L1210 leukemia cells in female B6D2F1/J mice at 156 mg/kg dose(Mean increased life span, calculated as (T/C-1)X100). In kind it is functional, Mus musculus. In a few lines: as §1
Test [12] has as its system L1210. The experiment in a line: Antileukemic activity against L1210 leukemia cells in female B6D2F1/J mice at 93 mg/kg dose(Mean increased life span, calculated as (T/C-1)X100). In kind it is functional, Mus musculus. Summed up: as §1
Test [13] concerns RPMI 6410. The experiment in a line: Cytotoxicity against RPMI-6410 human leukemic lymphoblastoid cell lines. In kind it is functional, cell-based.
Test [14] relates to L1210. Put plainly: Antileukemic activity against L1210 leukemia cells in female B6D2F1/J mice at 56 mg/kg dose (post inoculation life span, days). In kind it is functional, Mus musculus. Summed up: as §1
The test system of test [15] is L1210. The experiment in a line: Antileukemic activity against L1210 leukemia cells in female B6D2F1/J mice at 56 mg/kg dose(Mean increased life span, calculated as (T/C-1)[…]). In kind it is functional, Mus musculus. In a few lines: as §1
The subject of test [16] is L1210. The experiment in a line: Antileukemic activity against L1210 leukemia cells in female B6D2F1/J mice at 208 mg/kg dose(Mean increased life span, calculated as […]. In kind it is functional, Mus musculus. Summed up:
as §1

The structures appear in SMILES notation.

By IC50 is commonly meant the midpoint of a concentration-inhibition curve. Higher therefore signals lower potency. Turning to `Nc1ccn([C@@H]2O[C@H](CO)[C@@H](O)[C@@H]2O)c(=O)n1` [CYTARABINE], the IC50 in [1] was 100 µM; in test [2] it was 0.02 µM; in test [10], 0.01 µM; in test [13], 0.06 µM. Moreover, the Life span was determined as 16.25 days in test [3]; 16.6 days in [4]; 12.8 days in test [5]; 14 days in [6]; 13 days in test [14]. The “Mean increased life span” value was 162% in test [7]; 102% in [8]; 105% in test [9]; 157% in test [11]; 128% in test [12].

As to `Nc1ccn([C@@H]2O[C@H](CO)[C@@H](O)[C@@H]2O[N+](=O)[O-])c(=O)n1`, the IC50 in test [1] worked out at 1000 µM; in [2], 0.6 µM; in [10] it was 0.4 µM; in test [13] it was 6 µM. Moreover, the Life span is 13.8 days in test [3]; 16.6 days in [4]; 7.4 days in test [5]; 10.8 days in test [6]; 10.4 days in test [14]. For the same molecule, the “Mean increased life span” value in test [8] was 17%; in [11] it was 118%; in [15], 64%; in test [12], 71%; in [16] it was 162%.

Values taken from ChEMBL document CHEMBL1122440, “2'-O-nitro-1-beta-D-arabinofuranosylcytosine. A new derivative of 1-beta-D-arabinofuranosylcytosine that resists enzymatic deamination and has antileukemic activity” (J Med Chem, 1983).
